Test results published in ChEMBL document CHEMBL1153436, “2-Pyridyl P1'-substituted symmetry-based human immunodeficiency virus protease inhibitors (A-792611 and A-790742) with potential for convenient dosing and reduced side effects” (J Med Chem, 2009).
pEC50: −log10 of the molar value.

Experiments:
[1] = system: Human immunodeficiency virus 1; test: Antiviral activity against HIV1 bearing protease gene with B26 mutation infected in human MT4 cells after 5 days by MTT assay; format: functional, organism-based; conditions: Human immunodeficiency virus 1, MT4, 120 h
[2] = system: Human immunodeficiency virus 1; test: Antiviral activity against HIV1 bearing protease gene with P25 mutation infected in human MT4 cells after 5 days by MTT assay; format: functional, organism-based; conditions: Human immunodeficiency virus 1, MT4, 120 h
[3] = system: Human immunodeficiency virus 1; test: Antiviral activity against HIV1 bearing protease gene with A17 mutation infected in human MT4 cells after 5 days by MTT assay; format: functional, organism-based; conditions: Human immunodeficiency virus 1, MT4, 120 h
Summary of the method: (§1)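 HIV-1 A17 mutant clone carrying protease mutations L10F, V32I, M46I, I47V, Q58E and I84V, generated by in vitro serial passage under LPV/RTV. EC50 was determined in MT-4 cells. Wild-type reference strain was HIV-1 pNL4-3.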

[4] = system: Human immunodeficiency virus 1; test: Antiviral activity against wild-type HIV1 pNL4-3 infected in human MT4 cells after 5 days by MTT assay; format: functional, organism-based; conditions: Human immunodeficiency virus 1, MT4, 120 h
[5] = system: Human immunodeficiency virus 1; test: Antiviral activity against wild-type HIV1 pNL4-3 infected in human MT4 cells after 5 days by MTT assay in presence of 50% human serum; format: functional, organism-based; conditions: Human immunodeficiency virus 1, MT4, 120 h
[6] = system: Human immunodeficiency virus 1; test: Fold resistance, ratio of EC50 for HIV1 bearing protease gene with A17 mutation to EC50 for wild-type HIV1 pNL4-3; format: functional; summary of the method: as §1
[7] = Half life in Sprague-Dawley rat at 5 mg/kg, iv; format: ADME, organism-based; design: dose 5 mg/kg, route intravenous; conditions: in vivo
Summary of the method: (§2)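 Male Sprague-Dawley-derived rats (n = 3) dosed iv or by oral gavage with 5 mg/mL solutions in 5% dextrose containing 20% ethanol, 30% propylene glycol and methanesulfonic acid equivalents. Plasma was sampled at 10 time points over 8 h, extracted into ethyl acetate/hexane and analysed by reversed-phase HPLC with internal standard. AUC in µg·h/mL.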

[8] = Clearance in Sprague-Dawley rat at 5 mg/kg, iv; format: ADME, organism-based; design: dose 5 mg/kg, route intravenous; conditions: in vivo; summary of the method: as §2
[9] = Oral bioavailability in Sprague-Dawley rat at 5 mg/kg; format: ADME, organism-based; conditions: in vivo; summary of the method: as §2
[10] = AUC in Sprague-Dawley rat at 5 mg/kg, po; format: ADME, organism-based; design: dose 5 mg/kg, route oral; conditions: plasma; summary of the method: as §2
[11] = AUC in Sprague-Dawley rat at 5 mg/kg, po in presence of ritonavir; format: ADME, organism-based; design: dose 5 mg/kg, route oral; conditions: plasma; summary of the method: as §2

Row | Structure (SMILES) | pEC50 [1] | pEC50 [2] | pEC50 [3] | pEC50 [4] | pEC50 [5] | Ratio EC50 [6] | half-life [7] | clearance [8] | bioavailability [9] | AUC [10] | AUC [11]
1 | CC(C)CN(C[C@@H](O)[C@H](Cc1ccccc1)NC(=O)O[C@H]1CO[C@H]2OCC[C@H]21)S(=O)(=O)c1ccc(N)cc1 | 6.23 | 6.29 | 6.47 | – | – | – | – | – | – | – | –
2 | COC(=O)N[C@H](C(=O)N[C@H](Cc1ccc(-c2ccccn2)cc1)C[C@H](O)[C@H](Cc1ccccc1)NC(=O)[C@@H](N1CCN(Cc2cccc(C(C)(C)C)n2)C1=O)C(C)(C)C)C(C)(C)C | – | – | 6.82 | 7.82 | 6.51 | 10 | – | – | – | – | –
3 | COC(=O)N[C@H](C(=O)N[C@@H](Cc1ccc(-c2ccccn2)cc1)C[C@H](O)[C@H](Cc1ccccc1)NC(=O)[C@@H](N1CCN(Cc2csc(-c3cccnc3)n2)C1=O)C(C)(C)C)C(C)(C)C | – | – | – | 8.10 | 7.59 | 1 | 42 min | 34.2 mL/min/kg | 0.8% | 20 ng·h/mL | 120 ng·h/mL
4 | COC(=O)N[C@H](C(=O)N[C@@H](Cc1ccc(-c2ccccn2)cc1)C[C@H](O)[C@H](Cc1ccccc1)NC(=O)[C@@H](N1CCN(Cc2cccc(OC)c2)C1=O)C(C)(C)C)C(C)(C)C | – | – | 7.28 | 7.85 | 7.19 | 4 | – | – | – | – | –
5 | COC(=O)N[C@H](C(=O)N[C@@H](Cc1ccc(-c2ccccn2)cc1)C[C@H](O)[C@H](Cc1ccccc1)NC(=O)[C@@H](N1CCN(Cc2nc3ccccc3n2C)C1=O)C(C)(C)C)C(C)(C)C | – | – | 7.49 | 6.85 | 6.46 | <1 | – | – | – | – | –
6 | COC(=O)N[C@H](C(=O)N[C@@H](Cc1ccc(-c2ccccn2)cc1)C[C@H](O)[C@H](Cc1ccccc1)NC(=O)[C@@H](N1CCN(Cc2ccccc2N)C1=O)C(C)(C)C)C(C)(C)C | – | – | 7.68 | 8.40 | 7.70 | 5 | 72 min | 33.2 mL/min/kg | 2.9% | 80 ng·h/mL | 1250 ng·h/mL
7 | COC(=O)N[C@H](C(=O)N[C@H](Cc1ccc(-c2ccccn2)cc1)C[C@H](O)[C@H](Cc1ccccc1)NC(=O)[C@@H](N1CCN(Cc2csc(C)n2)C1=O)C(C)(C)C)C(C)(C)C | – | – | 7.92 | 8.52 | 7.82 | 4 | 24 min | 31 mL/min/kg | 5.9% | 160 ng·h/mL | 1980 ng·h/mL
8 | COC(=O)N[C@H](C(=O)N[C@@H](Cc1ccc(-c2ccccn2)cc1)[C@@H](O)C[C@H](Cc1ccccc1)NC(=O)[C@@H](N1CCN(Cc2csc(-c3cccnc3)n2)C1=O)C(C)(C)C)C(C)(C)C | – | – | 9.00 | 8.70 | 7.74 | <1 | 48 min | 46.7 mL/min/kg | 1.6% | 30 ng·h/mL | 260 ng·h/mL
9 | COC(=O)N[C@H](C(=O)N[C@@H](Cc1ccc(-c2ccccn2)cc1)C[C@H](O)[C@H](Cc1ccccc1)NC(=O)[C@@H](N1CCN(Cc2cccc(C)c2)C1=O)C(C)(C)C)C(C)(C)C | – | – | 7.39 | 8.30 | 7.60 | 8 | 84 min | 29.3 mL/min/kg | 0.8% | 20 ng·h/mL | 2700 ng·h/mL
10 | COC(=O)N[C@H](C(=O)N[C@@H](Cc1ccc(-c2ccccn2)cc1)[C@@H](O)C[C@H](Cc1ccccc1)NC(=O)[C@@H](N1CCN(Cc2ccnc3ccccc23)C1=O)C(C)(C)C)C(C)(C)C | – | – | 9.00 | 8.70 | 7.82 | <1 | 24 min | 33.3 mL/min/kg | 1.1% | 50 ng·h/mL | 3300 ng·h/mL
11 | COC(=O)N[C@H](C(=O)N[C@@H](Cc1ccc(-c2ccccn2)cc1)C[C@H](O)[C@H](Cc1ccccc1)NC(=O)[C@@H](N1CCN(Cc2ccccc2OC)C1=O)C(C)(C)C)C(C)(C)C | – | – | 7.31 | 8.40 | 7.77 | 12 | 72 min | 36 mL/min/kg | 3.1% | 70 ng·h/mL | 9380 ng·h/mL
12 | COC(=O)N[C@H](C(=O)N[C@H](Cc1ccc(-c2ccccn2)cc1)C[C@H](O)[C@H](Cc1ccccc1)NC(=O)[C@@H](N1CCN(Cc2ccnc3ccccc23)C1=O)C(C)(C)C)C(C)(C)C | – | – | 8.10 | 8.30 | 7.68 | 2 | 36 min | 41.7 mL/min/kg | 0% | – | 9200 ng·h/mL
13 | COC(=O)N[C@H](C(=O)N[C@@H](Cc1ccc(-c2ccccn2)cc1)C[C@H](O)[C@H](Cc1ccccc1)NC(=O)[C@@H](N1CCN(Cc2ccnc3ccccc23)C1=O)C(C)(C)C)C(C)(C)C | – | – | 8.70 | 8.40 | 7.72 | <1 | 66 min | 30 mL/min/kg | 0.6% | 20 ng·h/mL | 2860 ng·h/mL
14 | COC(=O)N[C@H](C(=O)N[C@@H](Cc1ccc(-c2ccccn2)cc1)[C@@H](O)C[C@H](Cc1ccccc1)NC(=O)[C@@H](N1CCN(Cc2cccc(C(C)(C)O)n2)C1=O)C(C)(C)C)C(C)(C)C | – | – | 8.70 | 8.40 | 7.72 | <1 | 54 min | 16.7 mL/min/kg | 17% | 880 ng·h/mL | 1820 ng·h/mL
15 | COC(=O)N[C@H](C(=O)N[C@@H](Cc1ccc(-c2ccccn2)cc1)[C@@H](O)C[C@H](Cc1ccccc1)NC(=O)[C@@H](N1CCN(Cc2csc(C)n2)C1=O)C(C)(C)C)C(C)(C)C | – | – | 8.70 | 8.52 | 7.47 | <1 | 30 min | 31.7 mL/min/kg | 11.2% | 320 ng·h/mL | 8400 ng·h/mL
16 | COC(=O)N[C@H](C(=O)N[C@H](Cc1ccc(-c2ccccn2)cc1)C[C@H](O)[C@H](Cc1ccccc1)NC(=O)[C@@H](N1CCN(Cc2cccc(C(C)C)n2)C1=O)C(C)(C)C)C(C)(C)C | – | – | 7.18 | 7.82 | 6.98 | 4 | – | – | – | – | –
17 | COC(=O)N[C@H](C(=O)N[C@@H](Cc1ccc(-c2ccccn2)cc1)C[C@H](O)[C@H](Cc1ccccc1)NC(=O)[C@@H](N1CCN(Cc2cccc(C(C)(C)O)n2)C1=O)C(C)(C)C)C(C)(C)C | – | – | 8.40 | 8.22 | 7.28 | – | 60 min | 23.3 mL/min/kg | 5.7% | 200 ng·h/mL | 830 ng·h/mL
18 | COC(=O)N[C@H](C(=O)N[C@H](Cc1ccc(-c2ccccn2)cc1)C[C@H](O)[C@H](Cc1ccccc1)NC(=O)[C@@H](N1CCN(Cc2ccccc2)C1=O)C(C)(C)C)C(C)(C)C | – | – | 7.43 | 7.96 | 7.37 | 3 | – | – | – | – | –
19 | COC(=O)N[C@H](C(=O)N[C@H](Cc1ccc(-c2ccccn2)cc1)C[C@H](O)[C@H](Cc1ccccc1)NC(=O)[C@@H](N1CCN(Cc2nc3ccccc3n2C)C1=O)C(C)(C)C)C(C)(C)C | – | – | 7.70 | 8.52 | 7.48 | 7 | 42 min | 54 mL/min/kg | 0.1% | – | 1170 ng·h/mL
